Screening data deposited in PubChem by several laboratories.
Shown are actives, neighbours in structure and some others; about 0.86% of the full set was active somewhere.
DAGLB inhibitor – diacylglycerol lipase beta (human) inhibition | HEK293T DAGLB membrane lysate, EnzChek fluorogenic substrate | inhibition, % at 5.17 µM | 340,000 compounds, 0.059% hits | AID 504411; in the data active means inhibition above about 34%;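 further: 0% = enzyme with vehicle and 100% = wells lacking enzyme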
Target sequence (Q8NCG7 whole entry, looked up): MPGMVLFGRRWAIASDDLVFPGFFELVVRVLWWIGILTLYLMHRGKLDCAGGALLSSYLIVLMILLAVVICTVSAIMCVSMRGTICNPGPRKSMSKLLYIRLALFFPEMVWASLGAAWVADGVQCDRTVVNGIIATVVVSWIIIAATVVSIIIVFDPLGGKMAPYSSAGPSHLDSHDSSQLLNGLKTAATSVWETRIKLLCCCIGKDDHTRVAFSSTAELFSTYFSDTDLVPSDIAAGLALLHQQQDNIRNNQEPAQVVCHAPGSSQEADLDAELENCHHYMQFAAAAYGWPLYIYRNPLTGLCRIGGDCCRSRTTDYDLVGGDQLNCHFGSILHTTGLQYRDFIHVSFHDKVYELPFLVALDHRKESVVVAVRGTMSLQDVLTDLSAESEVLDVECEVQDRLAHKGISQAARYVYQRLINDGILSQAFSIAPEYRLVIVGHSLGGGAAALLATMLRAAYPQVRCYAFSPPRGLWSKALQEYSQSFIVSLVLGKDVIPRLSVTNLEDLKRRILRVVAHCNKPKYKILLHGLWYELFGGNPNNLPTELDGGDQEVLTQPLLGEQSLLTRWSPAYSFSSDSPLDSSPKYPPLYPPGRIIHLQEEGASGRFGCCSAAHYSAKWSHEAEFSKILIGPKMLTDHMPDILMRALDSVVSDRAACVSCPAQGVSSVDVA
APJ antagonist – antagonists of human APJ apelin receptor; AID 2521; P35414; 330,000 compounds, 0.32% hits; inhibition, % at 20 µM; CHO-K1 APJ beta-arrestin complementation, luminescence;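 active means inhibition above about 40% at 20 µM, limit read from the data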;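 further: cells challenged with 10 nM apelin-13 agonist together with compound; plate controls were apelin-13 plus DMSO wells for no effect and DMSO wells lacking apelin-13 for full effect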
CXCR6 block – inhibitors of human CXCR6 receptor. O00574. CHO-K1 PathHunter CXCR6 beta-arrestin, luminescence. 360,000 compounds, 0.36% hits. inhibition, % at 20 µM; in the data active means inhibition above about 34%, passing the limit was not always enough;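 further: antagonist mode with CXCL16 agonist at 10 nM final; 0% = 10 nM CXCL16 with DMSO and 100% = unstimulated wells without agonist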
APJ ag – APJ receptor agonism; CHO-K1 APJ PathHunter beta-arrestin, luminescence; 0% DMSO wells, 100% apelin; P35414; 330,000 compounds, 0.11% hits; activation, % at 20 µM;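 active means activation more than six SD over the plate average, tested at 20 µM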;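 further: 0% = DMSO alone and 100% = apelin-13 at 10 nM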
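Test system: CHO-K1 APJ beta-arrestin complementation cell line. Amount: cell density 1000 per well. Controls: DMSO negative, 10 nM Apelin-13 positive. Signal: luminescent beta-gal fragment complementation, chemiluminescent substrate. Read-out basis: agonist-driven arrestin binding to APJ. Timing: compound stimulation 90 min at 25 °C, detection 60 min.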
iPSC survival up – increases survival of single human iPS cells | hiPSC single-cell survival, ATPlite luminescence; 100% = ROCK inhibitor wells, 0% = DMSO | survival enhancement, % at 20 µM | 360,000 compounds, 0.044% hits | AID 602274; in the data active means survival enhancement above about 18%;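 further: cells exposed to compounds for 16 hours before the ATP read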
CCR6 antag – blocks CCL20-driven beta-arrestin recruitment at human CCR6; CHO-K1 CCR6 PathHunter beta-arrestin, luminescence, CCL20-stimulated; inhibition, % at 20 µM; 340,000 compounds, 0.49% hits; AID 493098;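 active means compounds whose inhibition of the agonist-driven luminescence signal at 20 µM reaches about 50%, limit read from the data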;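 further: cells stimulated with CCL20 at 14 nM final; plate controls were DMSO with CCL20 for no effect and DMSO without agonist for full effect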
APJ antag conf – APJ receptor antagonism confirmation; AID 2766; shares compounds with APJ antagonist; APJ beta-arrestin recruitment, luminescence, antagonist mode; inhibition, % at 20 µM; 950 compounds, 66% hits; in the data active means inhibition above about 50%
* hit, by the source's call; nt = not tested or not shown.

SMILES	DAGLB inhibitor	APJ antagonist	CXCR6 block	APJ ag	iPSC survival up	CCR6 antag	APJ antag conf
Cc1ccc(N2C(=N)/C(=C3/Nc4ccccc4S3)C(c3ccccc3)C2=O)cc1 (stereo not drawn)	-2	nt	-10	nt	-3	1	nt
Nc1c(N2CCCC2)c2ccccc2oc1=O	nt	71*	31	-9	0	55*	83*
COc1ccc(NC(=O)/C(Cl)=C(/Cl)S(=O)Cc2ccccc2Cl)cn1 (stereo not drawn)	nt	79*	nt	-6	nt	96*	104*
O=C(Nc1ccc(F)cc1)c1nn(-c2ccccc2)c(=O)cc1Cl	3	nt	18	nt	3	-9	nt
COc1cc(/C=C2\C(=O)ON=C2c2ccccc2)cc(Br)c1O	-2	43*	28	-7	0	58*	95*
CCc1nc2ccc(C(=O)N(CC)CCN(C)C)cn2c1N(C)Cc1nccs1	nt	nt	5	nt	1	nt	nt
O=S(=O)(O)c1cc(O)c2c(O)c(N=Nc3cc(Cl)ccc3O)c(S(=O)(=O)O)cc2c1	18	40*	39	-7	-1	60*	70*
Cn1cccc1Cc1nnc(SCC(=O)NCc2ccc(F)cc2)n1-c1ccc(F)cc1	2	58*	-1	-1	3	-2	14
CNC(=O)c1ccc(S(=O)(=O)c2ccc(Cl)cc2)c(NC(C)=O)c1	-4	10	8	-4	1	-3	nt
O=C1C(Cc2ccccc2)Nc2ncnc(N3CCc4ccccc4C3)c2N1Cc1ccccc1 (stereo not drawn)	3	22	3	-2	3	10	nt
O=S(=O)(Nc1ncccn1)c1ccc(NC(=S)Nc2ccc(Cl)cc2)cc1	2	6	0	-5	-1	9	nt
CCN(CC)c1ccc2nc3ccc(N)cc3[n+](-c3ccccc3)c2c1	16	45*	40	-10	0	59*	96*
CN(C)c1ccc2nc3ccc(=[N+](C)C)cc-3sc2c1	1	45*	18	-6	-2	36	33
O=C(CCC(=O)OCC(=O)c1cccc([N+](=O)[O-])c1)Nc1ccccc1Cl	2	68*	30	-13	2	62*	112*
Cc1ccc(OCC(=O)NC(=S)Nc2ccccn2)c(Br)c1	-3	-6	1	-5	0	-3	nt
CN(CC(=O)Nc1ccc(F)cc1)C(=O)CN1C(=O)NC(CCc2ccccc2)C1=O (stereo not drawn)	2	nt	-1	nt	-3	nt	nt
COc1ccc(-n2c(C)ccc2-c2ccccc2)cn1	-6	79*	7	-1	0	18	12
CNC(=O)COc1coc(CN2CCN(c3cccc(Cl)c3)CC2)cc1=O	0	16	-6	-3	0	9	nt
CC1(C)Cc2nc3sc4c(=O)n(Cc5ccccc5)cnc4c3cc2CS1	0	59*	2	-1	0	12	20
O=C(C1=C(O)C(=O)N(CCN2CCOCC2)C1c1cccs1)c1cc2ccccc2o1 (stereo not drawn)	3	56*	11	-7	-1	23	28
CC(C)(C)OC(=O)N[C@@H](Cc1ccccc1)c1nnc(SCC(N)=O)o1	0	-31	-1	3	-1	-12	nt
COc1cc(/C=C2\SC(=S)N(C(C(=O)O)c3ccccc3)C2=O)ccc1O (stereo not drawn)	6	50*	42*	-10	-1	47	91*
Cn1nc(-c2ccc(Cl)cc2)cc1NC(=O)CSCC(=O)O	nt	-16	10	0	0	7	nt
Cc1cc(C)nc(NNS(=O)(=O)c2ccc(Cl)cc2)n1	-3	75*	26	-17	0	53*	113*
O=C(COC(=O)c1cc2ccccc2oc1=O)c1cccc([N+](=O)[O-])c1	1	48*	29	-6	0	52*	83*
SMILES	DAGLB inhibitor	APJ antagonist	CXCR6 block	APJ ag	iPSC survival up	CCR6 antag	APJ antag conf
CC(=O)Nc1ccc(CN2C(=O)C(Cc3ccccc3)ON=C2c2cccc(F)c2)cc1 (stereo not drawn)	nt	nt	6	nt	-1	nt	nt
N#C/C(=C/c1cccc(O)c1)C(=O)NCc1ccc(Cl)cc1	-2	-39	-6	4	-1	0	nt
Nc1nc(SCC(=O)Nc2c(Br)cc([N+](=O)[O-])cc2Br)n[nH]1	0	-13	-7	3	1	-12	nt
O=C(ONC1=NCCCCC1)c1cccc([N+](=O)[O-])c1	0	-41	-27	6	-2	-27	nt
COc1cc(C(=O)N2CCCC(c3cc(C(=O)NCc4ccc(F)cc4)no3)C2)cc(OC)c1C (stereo not drawn)	nt	nt	8	nt	3	nt	nt
CCOC(=O)c1sc2nc(CN3CCN(c4cccc(C(F)(F)F)c4)CC3)[nH]c(=O)c2c1C	-2	4	3	0	2	10	nt
CC1=C(O)C(=O)C(C2=C(O)C(=O)C(C)=C(O)C2=O)=C(O)C1=O	-5	nt	2	nt	-2	-2	nt
CCOC(=O)CN1CCC(C2(c3cc4ccccc4[nH]3)OCCO2)CC1	-2	nt	3	nt	-1	nt	nt
CC1CCC(NC(=O)C2CCC(CNS(=O)(=O)c3ccc4c(c3)C(C)(C)C(=O)N4C)CC2)CC1 (stereo not drawn)	nt	nt	4	nt	4	nt	nt
CCCCN(CCCC)C(=S)N/N=C/c1c(C)[nH]n(-c2ccccc2)c1=O	1	75*	98*	-14	-5	113*	126*
COc1ccc(CCNC(=O)c2n[nH]c(=O)c3ccccc23)cc1	-1	41*	-4	-2	1	11	39
CCC(C(=O)NCCc1ccc(OC)cc1OC)n1nc(C)n2c(cc3occc32)c1=O (stereo not drawn)	-10	-45	8	-3	1	14	nt
Cc1ccc(OCC(=O)OCC(=O)c2cccc([N+](=O)[O-])c2)cc1C	-4	57*	39	-19	0	51*	55*
C/C(=N/NC(=O)c1ccccn1)c1ccncc1	-8	-7	-6	0	2	-3	nt
Cc1ccc(C(=O)CNc2cccc(Cl)c2)cc1	-8	66*	20	-9	-3	47	77*
Nc1[nH]n2c(=O)cc(-c3ccccc3)nc2c1N=Nc1ccc(S(N)(=O)=O)cc1	25	42*	22	-7	1	51*	65*
CC(=O)NC12CC3CC(C1)CC(C(=O)N1CCN(c4ncccn4)CC1)(C3)C2	1	0	-5	-1	1	-11	nt
O=C(CCC(=O)OCC(=O)c1cccc([N+](=O)[O-])c1)NC1CCCCC1	3	43*	24	-15	1	58*	99*
COc1ccc(/C=C/C(=O)NC(=S)NNC(=O)c2c(-c3ccccc3)noc2C)cc1	6	43*	32	-7	-2	3	92*
Cc1ccc(NCC(=O)c2ccccc2)cc1Cl	0	94*	49*	-17	1	73*	101*
